# MrgX1 ag = agonists of human MrgX1 receptor. MrgX1-HEK293 cells, Fluo-4 calcium fluorescence, agonist mode; hits give high values. B-score at 10 µM. 0.44% of 310,000 active;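 active = calcium response B-score plate-corrected fluorescence ratio at least 3 library SD, with starting fluorescence B-score inside 5 SD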
# Target sequence (Q96LB2 whole entry, looked up): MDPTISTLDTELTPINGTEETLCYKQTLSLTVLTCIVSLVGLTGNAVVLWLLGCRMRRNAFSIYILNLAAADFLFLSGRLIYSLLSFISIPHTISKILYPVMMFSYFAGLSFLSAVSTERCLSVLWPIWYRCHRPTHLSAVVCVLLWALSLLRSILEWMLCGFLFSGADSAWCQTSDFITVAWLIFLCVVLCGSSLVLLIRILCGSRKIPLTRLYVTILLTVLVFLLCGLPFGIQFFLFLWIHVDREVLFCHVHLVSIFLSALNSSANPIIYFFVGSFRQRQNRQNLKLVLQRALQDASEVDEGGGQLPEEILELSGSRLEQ
#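 Material: HEK293 cells stably expressing human MrgX1 receptor | Quantity: 15,000 cells per well | Times: Cells plated overnight, dye loaded 0.5 h 37 °C, 0.5 h room temperature | Measured by: Kinetic Fluo-4 NW fluorescence of intracellular calcium | Control set: Positive and negative controls per plate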
# RGS4 block = human RGS4 inhibition | HEK293 M3R/RGS4 inducible, Fluo-4 calcium flux; hits give high values; triggered by carbachol at its EC20 | 0.45% of 310,000 active | B-score at 10 µM;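 active = B-score, a plate-corrected calcium signal, over three deviations above library mean, with baseline fluorescence within five deviations of library mean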;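 note: RGS4 expression induced by doxycycline in cells with stable M3 receptor; B-score is computed from the integrated fluorescence ratio over baseline after carbachol; higher B-score means a larger calcium signal and so more RGS4 inhibition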
# Target sequence (P49798 whole entry, looked up): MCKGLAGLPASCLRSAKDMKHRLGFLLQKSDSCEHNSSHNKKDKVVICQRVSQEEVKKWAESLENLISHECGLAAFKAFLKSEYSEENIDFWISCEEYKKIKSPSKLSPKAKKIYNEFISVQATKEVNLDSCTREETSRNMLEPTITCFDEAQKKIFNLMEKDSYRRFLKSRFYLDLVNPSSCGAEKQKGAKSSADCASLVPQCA
# RGS4 pot = RGS4 potentiation or activation; HEK293 M3R/inducible RGS4, carbachol calcium flux Fluo4; hits give low values; B-score at 10 µM; AID 463111; 0.92% of 310,000 active;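 active = B-score of the integrated calcium signal more than 4 SD below the library mean, with starting fluorescence not abnormally high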;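 note: negative B-score means reduced calcium response which marks RGS4 activation or potentiation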
#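 Material: M3R-expressing HEK293 line, RGS4 induced by doxycycline | Schedule: Overnight RGS4 induction, 30 min dye load 37 °C, 20 min compound RT | Measured by: Fluo4 fluorescence kinetic imaging of calcium | Read-out: Integrated calcium ratio converted to B score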
# MrgX1 antag = antagonists of human MrgX1 receptor; Q96LB2; MRGX1-HEK293 calcium flux, Fluo-4, BAM8-22 antagonism; hits give low values; B-score at 10 µM; 1.3% of 310,000 active;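 active = calcium-response B-score plate-corrected more than 3 library SD below zero, starting fluorescence within 5 deviations, no agonist response on first addition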;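 note: peak minus trough fluorescence over baseline after final BAM8-22 challenge near maximal dose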
# MrgX1 PAM = human MrgX1 positive allosteric modulation, primary screen; Q96LB2; MrgX1-HEK293, Fluo-4 calcium flux, FDSS; hits give high values; B-score at 10 µM; 0.63% of 310,000 active; AID 588675;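 active = plate-corrected calcium response at least 3 library SD above typical, normal starting fluorescence, not activating the receptor alone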;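 note: compound read alongside a low EC10 to EC30 dose of BAM8-22 agonist; peak minus trough fluorescence over baseline measured at the second addition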
# Hits are given with their value; – = inactive; · = no result given. This is a sample that favours compounds with a hit; in the whole collection about 3.5% have one here.
SMILES,MrgX1 ag,RGS4 block,RGS4 pot,MrgX1 antag,MrgX1 PAM
Cc1ccc(/C=C2\SC(=S)N(NS(=O)(=O)c3ccc(C)cc3)C2=O)cc1,–,–,-8.2,–,–
O=C(CSc1nc(O)c(C2CCCCC2)c(=O)[nH]1)Nc1ccc(F)cc1,–,–,–,–,–
CCc1sc(C(=O)N2CCN(c3ccc(F)cc3)CC2)cc1C,–,–,–,–,–
O=C(NNC(=O)C1CC=CCC1C(=O)O)c1ccc(Cl)cc1 (stereo not drawn),–,–,–,–,–
COc1ccc(Nc2nc(-c3cccs3)nc3ccccc23)cc1S(=O)(=O)N1CCOCC1,–,–,-7.3,–,–
CCOC(=O)C1=NN(c2ccc(Cl)cc2)C(c2ccccc2)CC1=O (stereo not drawn),–,–,–,-7.8,–
Cc1cc(/C=C2/C(=N)N3C(=NC2=O)SN=C3S(C)(=O)=O)c(C)n1-c1ccccc1F,–,–,–,–,11
Cc1cc(N2CCN(C(=O)OC(C)(C)C)CC2)n2ncnc2n1,–,–,–,–,–
COc1ccc(C2C3=C(CC(C)(C)CC3=O)OC(N)=C2[N+](=O)[O-])cc1 (stereo not drawn),–,–,–,–,–
COc1ccc(OCC(=O)Nc2ccccc2N2CCCCC2)cc1,–,–,–,–,14.6
CCOCCCNc1nc2c(C)cccn2c(=O)c1/C=C1\SC(=S)N(C(C)CC)C1=O (stereo not drawn),–,–,–,-15,–
COC(=O)c1c(NC(=O)CN2C(=O)NC3(CCC(C(C)(C)C)CC3)C2=O)sc2c1CCCCC2 (stereo not drawn),–,–,–,–,–
O=c1/c(=C\c2ccc(O)cc2)sc2n1C(c1ccccc1)C(c1ccccc1)=NN=2 (stereo not drawn),–,–,–,–,13
CC(=O)NC(=S)NNC(=O)C(c1ccccc1)c1ccccc1,–,–,–,–,12
COc1ccc(OCC(=O)NNC(=S)NC(=O)c2ccc([N+](=O)[O-])cc2)cc1,–,–,–,–,–
Cc1ccc(C)c(S(=O)(=O)Nc2ccc(C(=O)N3CCC3)cc2)c1,–,–,–,–,–
O=c1cc2[nH]c3ccccc3c(=O)n2nc1-c1ccccc1,–,–,–,–,–
C#CCOCCOCCOCCNc1nc(N2CCN(C(=O)CCCCCCCCCCNC(=O)[C@H](CCCCN)n3cc(CCO)nn3)CC2)nc(N2CCN(C(=O)CCCCCCCCCCNC(=O)[C@H](CCCCN)n3cc(C[C@@H](C)CC)nn3)CC2)n1,83,·,·,–,–
Cn1nnnc1Sc1c(Cl)cccc1[N+](=O)[O-],–,–,–,-5.6,–
Cc1ccc2c(c1)N(C)/C(=C/c1cccc[n+]1CCO)S2,–,–,-7.3,–,–
CCC(=O)NCCc1nc2ccccc2n1Cc1ccc(C)cc1,–,–,–,–,–
CCN1CCC2(CC1)N=C(c1ccc(F)cc1)C(=S)N2,–,–,-7.41,–,–
O=C(CSc1cccc[n+]1[O-])Nc1c(Br)cc([N+](=O)[O-])cc1Br,–,–,–,–,–
C=CCNC(=O)COc1ccc(N(C)S(=O)(=O)c2ccc(NC(C)=O)cc2)cc1,–,–,–,–,–
NCc1ccccc1COc1ccccc1,–,–,–,–,–
SMILES,MrgX1 ag,RGS4 block,RGS4 pot,MrgX1 antag,MrgX1 PAM
O=C(Nc1ccc(NC(=O)c2ccccc2F)cn1)c1ccco1,–,–,–,–,–
CC(NC(=O)c1ccc(CS(=O)(=O)c2ccc(Cl)cc2)o1)c1ccc2c(c1)OCCO2 (stereo not drawn),–,–,-7.39,–,–
COc1ccc(NC(=O)COc2ccccc2C(=O)NCC(c2ccccc2)N(C)C)cc1Cl (stereo not drawn),–,–,-9.39,–,–
CCCCNC(=S)NNC(=O)c1cccnc1,–,–,–,–,–
Cc1nc2ccccc2c(=O)n1NCc1cc(Br)cs1,–,–,–,–,–
O=C(O)c1cccc(CN2C(=O)S/C(=C/c3ccccc3[N+](=O)[O-])C2=O)c1,–,–,–,–,11
O=C(O)c1nn(CCSc2ccccc2F)c(=O)c2ccccc12,–,–,–,–,–
COc1ccc(-c2csc(NC(=O)c3ccc(OCC(=O)N4CCOCC4)c(OC)c3)n2)cc1OC,–,–,-8.8,–,–
COc1ccc(/C=C2/SC(=S)N(NS(=O)(=O)c3ccccc3)C2=O)cc1,30.6,–,–,–,–
COc1ccc(O)c(/C=C2/SC(=S)N(Cc3ccccc3)C2=O)c1,–,–,–,-5.07,–
CCOc1ccc(NC2=C(OC)C(=O)c3ccccc3C2=O)cc1,–,–,–,–,7.3
N#CCCN(C(=O)COC(=O)c1ccc(CNS(=O)(=O)c2ccc(F)c(Cl)c2)cc1)c1ccc(F)cc1,–,–,-8.84,–,–
Cc1nnc(SCc2cccc([N+](=O)[O-])c2)s1,–,–,-7.1,–,–
Cc1cccc(-c2noc(Cc3ccccc3)n2)c1,–,–,–,-8.16,–
Brc1ccc(-c2nnc3n2-c2ccccc2CC3)cc1,–,–,–,–,–
Cc1cc(C(=O)NCCCN2CCCC2=O)cs1,–,–,–,–,–
Cc1cccc(OCC(O)Cn2c(N3CCCCC3)nc3c2c(=O)n(C)c(=O)n3C)c1 (stereo not drawn),–,–,–,–,7.24
CC(C)CCn1c(=O)c2ccccc2n2c(CCl)nnc12,–,–,–,–,–
O=C(COC(=O)c1cccc([N+](=O)[O-])c1)c1ccc(OCc2ccccc2)cc1,–,–,-8.4,–,–
Cc1ccc(C(=O)N2CCN=C2SCc2ccc([N+](=O)[O-])cc2)cc1,–,–,–,-7.1,–
O=c1[nH]c(/C=C/c2ccccc2OC(F)F)nc2c1cnn2-c1ccccc1,–,–,–,–,–
C=CCNc1ncnc2sc(SC)nc12,–,–,–,–,–
Cc1onc(-c2ccccc2)c1C(=O)NC(=S)NNC(=O)c1ccc(O)cc1O,–,–,–,–,–
COC(=O)c1ccc(NC(=O)Nc2ccc([N+](=O)[O-])cc2)cc1,–,–,–,-7.6,–
O=C(c1ccc(Cn2c(=O)[nH]c3ccccc3c2=O)cc1)N1CCN(c2ccccn2)CC1,–,–,–,–,–
SMILES,MrgX1 ag,RGS4 block,RGS4 pot,MrgX1 antag,MrgX1 PAM
CCOc1ccc(C(O)C(CN2CCOCC2)c2ccccc2)cc1 (stereo not drawn),–,–,–,–,–
O=[N+]([O-])c1ccc(C2=NN(c3ccccc3)C(c3ccco3)C2)cc1 (stereo not drawn),·,–,-7.16,·,·
COc1ccccc1CN(C)C(=O)C(NC(=O)Cc1cccc2ccccc12)C(C)C (stereo not drawn),–,–,–,–,–
CCc1ccc(C2C(C#N)=C(N)C(C#N)(C#N)C3=CCC(C(C)(C)C)CC32)cc1 (stereo not drawn),–,–,–,-5.8,–
O=C(NC(=S)NNC(=O)c1ccccc1O)c1ccco1,30,–,–,–,–
COCCNC(=O)C1(C)C=CC2(CCCCC2)N1C(=O)c1ccccc1 (stereo not drawn),–,–,–,–,–
COc1cc(/C=C2/C(=N)N3C(=NC2=O)SN=C3S(C)(=O)=O)ccc1OC(=O)c1ccco1,–,–,–,–,18
O=C(NC(=S)Nc1ccccn1)c1cncc(Br)c1,–,–,–,–,–
NC(=O)c1ccc(NC(=O)CNC(c2ccccc2)c2ccccc2)cc1,–,–,–,–,–

# Source: PubChem BioAssay
